In ChEMBL document CHEMBL1157101, “A series of alpha-heterocyclic carboxaldehyde thiosemicarbazones inhibit topoisomerase IIalpha catalytic activity” (J Med Chem, 2010):
Where a name gives a salt, the structure may show the parent alone. Activity calls are given as the source filed them. The rule behind the calls is not given here.

Experiments:
[1] = molecular target: T1, DNA topoisomerase 2-alpha (Homo sapiens, UniProt P11388); assay: Inhibition of human topoisomerase 2 alpha-mediated decatenation of kDNA at 100 uM after 15 mins
HL-60 = assay: Antiproliferative activity against human HL60 cells after 72 hrs by sulforhodamine B assay; assay type: functional, cell-based; conditions: HL-60, 72 h, in the assay text read “MTT assay” for “sulforhodamine B assay”
Method in brief: (§1)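 Cells seeded and exposed in triplicate to graded compound concentrations for 72 h. Suspension cells read by MTT conversion to coloured product; adherent cells read by sulforhodamine B. IC50 (50% growth inhibition versus untreated control) derived by the Logit method.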

HT-29 [2] = assay: Antiproliferative activity against human HT-29 cells after 72 hrs by sulforhodamine B assay; assay type: functional, cell-based; conditions: HT-29, 72 h; method in brief: as §1
SGC-7901 = assay: Antiproliferative activity against human SGC7901 cells after 72 hrs by sulforhodamine B assay; assay type: functional, cell-based; conditions: SGC-7901, 72 h; method in brief: as §1
HeLa = assay: Antiproliferative activity against human HeLa cells after 72 hrs by sulforhodamine B assay; assay type: functional, cell-based; method in brief: as §1
KB = assay: Antiproliferative activity against human KB cells after 72 hrs by sulforhodamine B assay; assay type: functional, cell-based; method in brief: as §1
[3] = Antiproliferative activity against human KB/VCR cells after 72 hrs by sulforhodamine B assay; assay type: functional, cell-based; method in brief: as §1
[4] = Antiproliferative activity against human K562/A02 cells after 72 hrs by sulforhodamine B assay; assay type: functional, cell-based; conditions: K562/A02, 72 h, in the assay text read “MTT assay” for “sulforhodamine B assay”; method in brief: as §1
[5] = Antiproliferative activity against human MCF7/ADR cells after 72 hrs by sulforhodamine B assay; assay type: functional, cell-based; conditions: NCI/ADR-RES; method in brief: as §1
Nucleic Acid [6] = assay: Inhibition of Fenton's reaction mediated DNA strand break in Escherichia coli pBR322 at 0.1 to 1 uM by gel electrophoresis; assay type: nucleic-acid assay
Method in brief: (§2)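 pBR322 (0.2 μg) incubated 30 min at room temperature in 13 mM Hepes pH 7.2 with 1 mM H2O2 and 10 μM FeSO4 plus compound. Run on 1% agarose containing 0.1 μg/mL ethidium bromide at 90 V for 60 min. Bands quantified; % supercoiled = 1.4SC/(L+OC+1.4SC)×100.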

HT-29 [7] = assay: Cell cycle arrest in nocodazole pretreated human HT-29 cells assessed as accumulation at M phase at 5 uM after 24 hrs; assay type: functional, cell-based
Method in brief: (§3)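 HT-29 cells stained with propidium iodide; cell-cycle distribution determined by flow cytometry.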

HT-29 [8] = assay: Cell cycle arrest in nocodazole pretreated human HT-29 cells assessed as accumulation at M phase at 10 uM after 24 hrs; assay type: functional, cell-based; method in brief: as §3
Nucleic Acid [9] = assay: Inhibition of Fenton's reaction mediated DNA strand break in Escherichia coli pBR322 at 1 to 100 uM by gel electrophoresis; assay type: nucleic-acid assay; method in brief: as §2
Nucleic Acid [10] = assay: Inhibition of Fenton's reaction mediated DNA strand break in Escherichia coli pBR322 by gel electrophoresis; assay type: nucleic-acid assay; method in brief: as §2
[11] = molecular target: T1, DNA topoisomerase 2-alpha; assay: Inhibition of human topoisomerase 2alpha-mediated relaxation of pBR322 up to 125 uM

T1 sequence (P11388 whole entry): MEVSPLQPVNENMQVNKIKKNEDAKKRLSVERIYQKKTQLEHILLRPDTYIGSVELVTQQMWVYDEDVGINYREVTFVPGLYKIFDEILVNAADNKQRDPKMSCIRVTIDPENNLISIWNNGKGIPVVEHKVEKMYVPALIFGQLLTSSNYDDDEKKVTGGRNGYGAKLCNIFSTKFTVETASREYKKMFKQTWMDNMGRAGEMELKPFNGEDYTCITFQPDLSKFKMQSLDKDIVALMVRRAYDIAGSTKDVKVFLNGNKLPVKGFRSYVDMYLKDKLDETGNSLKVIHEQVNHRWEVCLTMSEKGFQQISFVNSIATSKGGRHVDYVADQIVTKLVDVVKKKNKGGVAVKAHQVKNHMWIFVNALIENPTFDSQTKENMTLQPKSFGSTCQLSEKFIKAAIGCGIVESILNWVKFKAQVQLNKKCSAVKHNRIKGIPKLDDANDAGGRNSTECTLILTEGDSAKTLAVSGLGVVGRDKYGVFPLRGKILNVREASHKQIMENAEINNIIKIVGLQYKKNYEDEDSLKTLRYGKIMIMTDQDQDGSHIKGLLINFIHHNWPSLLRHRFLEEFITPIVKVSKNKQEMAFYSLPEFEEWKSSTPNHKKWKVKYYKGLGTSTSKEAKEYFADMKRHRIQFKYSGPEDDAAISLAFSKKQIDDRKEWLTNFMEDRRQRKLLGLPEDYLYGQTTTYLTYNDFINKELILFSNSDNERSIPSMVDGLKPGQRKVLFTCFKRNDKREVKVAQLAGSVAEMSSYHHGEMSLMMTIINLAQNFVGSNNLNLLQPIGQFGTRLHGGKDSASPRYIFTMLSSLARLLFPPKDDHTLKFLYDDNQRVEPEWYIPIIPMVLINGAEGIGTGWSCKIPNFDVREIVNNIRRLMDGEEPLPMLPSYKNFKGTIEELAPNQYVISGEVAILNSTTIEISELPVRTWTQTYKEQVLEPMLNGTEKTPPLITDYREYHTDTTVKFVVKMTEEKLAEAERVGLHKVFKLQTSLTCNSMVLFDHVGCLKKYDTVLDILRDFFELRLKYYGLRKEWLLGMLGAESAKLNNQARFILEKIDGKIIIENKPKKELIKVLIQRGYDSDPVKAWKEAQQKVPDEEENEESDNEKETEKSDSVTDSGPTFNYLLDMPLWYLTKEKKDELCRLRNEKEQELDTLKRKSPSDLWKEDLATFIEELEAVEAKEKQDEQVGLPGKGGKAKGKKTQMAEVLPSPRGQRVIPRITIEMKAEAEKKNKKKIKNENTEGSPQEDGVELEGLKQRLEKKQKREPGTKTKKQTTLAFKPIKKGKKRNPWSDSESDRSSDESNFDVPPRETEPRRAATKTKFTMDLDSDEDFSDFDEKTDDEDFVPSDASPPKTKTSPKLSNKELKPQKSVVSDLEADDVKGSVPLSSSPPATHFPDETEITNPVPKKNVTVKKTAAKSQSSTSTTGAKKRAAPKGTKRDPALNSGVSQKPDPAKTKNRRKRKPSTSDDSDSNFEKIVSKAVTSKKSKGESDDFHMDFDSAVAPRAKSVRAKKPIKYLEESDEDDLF

inhibition (active/not active) [1] | IC50 (HL-60) [µM] | IC50 (HT-29 [2]) [µM] | IC50 (SGC-7901) [µM] | IC50 (HeLa) [µM] | Structure (SMILES) | other results
Active | 3.68 | 0.25 | 0.83 | 2.1 | CN(C)C(=S)N/N=C/c1nc2ccccc2s1 | 
 | > 100 | > 100 | > 100 | > 100 | Cc1ccc(NC(=O)N/N=C/c2ccc3ccccc3n2)cc1 | 
 | 78.3 | 85.5 | 92.9 | 86 | Cc1ccc(NC(=S)N/N=C/c2ccc3ccccc3n2)cc1 | 
 |  |  |  |  | CC[C@]1(O)C[C@H]2CN(CCc3c([nH]c4ccccc34)[C@@](C(=O)OC)(c3cc4c(cc3OC)N(C=O)[C@H]3[C@@](O)(C(=O)OC)[C@H](OC(C)=O)[C@]5(CC)C=CCN6CC[C@]43[C@@H]65)C2)C1 [VINCRISTINE] | IC50 (KB): 0.01 µM; IC50 [3]: 0.84 µM
 | > 100 | > 100 | > 100 | > 100 | Fc1ccccc1NC(=S)N/N=C/c1ccc2ccccc2n1 | 
 | > 100 | > 100 | > 100 | > 100 | NC(=S)N/N=C/c1cnc2ccccc2n1 | 
inactive | 73.2 | 42.2 | > 100 | > 100 | Cc1ccccc1NC(=S)N/N=C/c1ccc2ccccc2n1 | 
inactive | 43.8 | 74.7 | 79.9 | 70.1 | Fc1cccc(NC(=S)N/N=C/c2ccc3ccccc3n2)c1 | 
Active | > 100 | 13.4 | 21.4 | 48.4 | CN(C)C(=S)N/N=C/c1cc2cccnc2s1 | 
 | > 100 | > 100 | > 100 | > 100 | COc1ccc(C)cc1NC(=S)N/N=C/c1ccc2ccccc2n1 | 
 |  |  |  |  | COc1cccc2c1C(=O)c1c(O)c3c(c(O)c1C2=O)C[C@@](O)(C(=O)CO)C[C@@H]3O[C@H]1C[C@H](N)[C@H](O)[C@H](C)O1 [DOXORUBICIN HYDROCHLORIDE] | IC50 [4]: 23.8 µM; IC50 [5]: 44.9 µM
 | 21.9 | 75.7 | 53.7 | 62.8 | S=C(NCc1ccccc1)N/N=C/c1ccc2ccccc2n1 | 
 | > 100 | > 100 | > 100 | > 100 | S=C(N/N=C/c1ccc2ccccc2n1)Nc1ccccc1Br | 
 |  |  |  |  | CC(=O)N(O)CCCCCNC(=O)CCC(=O)N(O)CCCCCNC(=O)CCC(=O)N(O)CCCCCN | inhibition (Nucleic Acid [6]): Active; Activity (HT-29 [7]): Active; Activity (HT-29 [8]): Active; inhibition (Nucleic Acid [9]): Active; inhibition (Nucleic Acid [10]): Dose-dependent effect; inhibition [11]: inactive
 | 43.8 | 82.3 | 89.6 | 72.6 | COc1ccc(NC(=S)N/N=C/c2ccc3ccccc3n2)cc1 | 
 | 34.9 | 63.9 | 72.2 | 59.1 | FC(F)(F)c1ccc(NC(=S)N/N=C/c2ccc3ccccc3n2)cc1 | 
inactive | > 100 | 100 | 32.7 | 0.96 | NC(=S)N/N=C/c1ccc2ccccc2n1 | 
Active | 0.09 | 0.45 | 0.17 | 0.75 | CN(C)C(=S)N/N=C/c1cnc2ccccc2n1 | 
 | 71.2 | 82.4 | 79.4 | 74.5 | COc1cccc(NC(=S)N/N=C/c2ccc3ccccc3n2)c1 | 
